Data as given in ChEMBL document CHEMBL4325910, “Design and synthesis of rosiglitazone-ferulic acid-nitric oxide donor trihybrids for improving glucose tolerance” (Eur J Med Chem, 2019).
Active and inactive are the calls of the source. The rule behind the calls is not given here.

Legend:
L02 = experiment: Inhibition of cellular glucose output in dexamethasone-induced insulin resistant human L02 cells assessed as insulin-stimulated glucose uptake at 10 uM preincubated for 24 hrs followed by insulin stimulation measured after 24 hrs by glucose oxidase method (reference value: 4.5 +/- 0.7%); type: functional; design: scale not given: the % may be the effect or the level left
3T3-L1 [1] = experiment: Induction of insulin-stimulated 2-NBDG uptake in TNF-alpha-induced insulin resistant mouse 3T3L1 cells at 10 uM preincubated for 48 hrs followed by 2-NBDG addition measured after 30 mins in presence of insulin by fluorescence assay; type: functional, cell-based
Method in brief: (§1)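 Day-8 differentiated 3T3-L1 adipocytes received TNF-α (4 ng/mL) daily for 4 days. They were pretreated in triplicate for 48 h (C-PTIO 20 μM where indicated), then given 100 μM 2-NBDG at 37 °C for 30 min in the dark, with or without insulin. After KRP washes, fluorescence was read at Ex/Em 485/515 nm. Three experiments, mean ± SD.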

3T3-L1 [2] = experiment: Induction of insulin-stimulated 2-NBDG uptake in TNF-alpha-induced insulin resistant mouse 3T3L1 cells preincubated for 48 hrs followed by 2-NBDG addition measured after 30 mins in presence of insulin by fluorescence assay; type: functional, cell-based; method in brief: as §1
Mus musculus = experiment: Antidiabetic activity in spontaneous db/db BKS.Cg-Dock7m +/+ Leprdb/J mouse assessed as decrease in blood glucose AUC at 10 mg/kg, po administered as daily dose via gavage for 18 days measured on day 12 up to 120 mins post glucose challenge by oral glucose tolerance test; type: functional, organism-based
Method in brief: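 Male db/db mice (BKS.Cg-Dock7m +/+ Leprdb/J), 6 weeks old on purchase, randomized, n=8 per group. Dosed by gavage in 0.5% CMC-Na daily for 18 consecutive days. Vehicle-dosed db/db and C57BL/6 mice served as model and control. Fasting glucose was read by glucometer every three days. On day 12, after an overnight fast, 2 g/kg glucose was given orally. Blood glucose was read at 0–120 min and AUC calculated. Mean ± SEM.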

[3] = Toxicity in spontaneous db/db BKS.Cg-Dock7m +/+ Leprdb/J mouse assessed as body weight gain at 27 umol/kg, po administered as daily dose via gavage treated for 18 days measured post last dose (reference value: 5.6 +/- 2.1 g); type: organism-based; settings: in vivo, 432 h
3T3-L1 [4] = experiment: Induction of adipogenesis in mouse 3T3L1 preadipocytes assessed as increase in intracellular triglyceride level at 10 uM treated every other day up to day 14 by AdipoRed staining based confocal microscopic method; type: functional, cell-based
Method in brief: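 3T3-L1 preadipocytes were grown to confluence plus 48 h. Differentiation was induced with 1.0 μM dexamethasone, 0.5 mM IBMX and 1.0 μg/mL insulin for 48 h, then insulin alone. Compound or 0.1% DMSO was added every other day to day 14. Cells were washed in KRP, stained with AdipoRed for 15 min in the dark, imaged confocally and read at Ex/Em 485/572 nm.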

Platelet [5] = experiment: Antiplatelet activity in platelet rich plasma (unknown origin) assessed as inhibition of arachidonic acid-induced platelet aggregation; type: functional, cell-based
Platelet [6] = experiment: Antiplatelet activity in platelet rich plasma (unknown origin) assessed as inhibition of ADP-induced platelet aggregation; type: functional, cell-based
[7] = target: Voltage-gated inwardly rectifying potassium channel KCNH2 (Homo sapiens, UniProt Q12809); experiment: Inhibition of human ERG expressed in CHO cells by patch clamp assay; type: cell-based
hERG (KCNH2) [8] = target: T1, hERG (KCNH2) (Homo sapiens, UniProt Q12809); experiment: Inhibition of human ERG expressed in CHO cells at 1.25 uM by patch clamp assay relative to control; type: cell-based; settings: CHO cells that express hERG
hERG (KCNH2) [9] = target: T1, hERG (KCNH2); experiment: Inhibition of human ERG expressed in CHO cells at 2.5 uM by patch clamp assay relative to control; type: cell-based; settings: CHO cells that express hERG
hERG (KCNH2) [10] = target: T1, hERG (KCNH2); experiment: Inhibition of human ERG expressed in CHO cells at 5 uM by patch clamp assay relative to control; type: cell-based; settings: CHO cells that express hERG
hERG (KCNH2) [11] = target: T1, hERG (KCNH2); experiment: Inhibition of human ERG expressed in CHO cells at 10 uM by patch clamp assay relative to control; type: cell-based; settings: CHO cells that express hERG
hERG (KCNH2) [12] = target: T1, hERG (KCNH2); experiment: Inhibition of human ERG expressed in CHO cells at 20 uM by patch clamp assay relative to control; type: cell-based; settings: CHO cells that express hERG
hERG (KCNH2) [13] = target: T1, hERG (KCNH2); experiment: Inhibition of human ERG expressed in CHO cells at 40 uM by patch clamp assay relative to control; type: cell-based; settings: CHO cells that express hERG
[14] = Toxicity in po dosed ICR mouse administered as single dose via gavage treated on day 1 and measured daily up to 14 days; type: organism-based; settings: in vivo
Method in brief: (§2)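 Mice of both sexes, 7 weeks old, were randomized and given one oral gavage dose on day 1. Dose levels were 500, 1000, 2000, 3000, 4000 or 5000 mg/kg, or 2000, 4000 and 5000 mg/kg, with n = 10 per group. Behaviour, health and mortality were checked daily for 14 days, and total deaths were counted on day 14. LD50 was calculated with 95% confidence limits.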

Aquaporin-2 [15] = target: T2, Aquaporin-2 (Homo sapiens, UniProt P41181); experiment: Induction of membrane translocation of biotinylated human AQP2 expressed in rat IMCD cells at 10 to 50 uM after 30 mins by Western blot analysis; type: cell-based; settings: 0.5 h
T2 sequence (P41181 whole entry): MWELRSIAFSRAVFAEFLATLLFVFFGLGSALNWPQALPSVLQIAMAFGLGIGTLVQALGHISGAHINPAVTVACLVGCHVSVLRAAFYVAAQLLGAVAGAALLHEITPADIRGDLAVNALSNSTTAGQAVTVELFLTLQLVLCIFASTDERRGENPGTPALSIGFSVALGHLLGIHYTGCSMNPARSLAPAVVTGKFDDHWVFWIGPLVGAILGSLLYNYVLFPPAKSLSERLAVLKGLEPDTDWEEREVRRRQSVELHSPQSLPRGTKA
Method in brief: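 Human AQP2-transfected primary rat IMCD cells were treated for 30 min. Surface proteins were biotinylated with sulfo-NHS-LC-biotin (3 mg/mL, 60 min, 4 °C), then cells lysed in 1% NP-40 and pulled down overnight on streptavidin beads. Biotinylated and total AQP2 (30 μg/lane) were blotted with anti-AQP2 and quantified by densitometry as the biotinylated/total ratio. Three experiments, mean ± SD.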

Aquaporin-2 [16] = target: T2, Aquaporin-2; experiment: Induction of membrane translocation of biotinylated human AQP2 expressed in rat IMCD cells at 10 to 50 uM after 30 mins by FITC-staining based confocal fluorescence microscopic analysis; type: cell-based; settings: 0.5 h
Method in brief: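 Primary SD rat IMCD cells, day 5, were transfected with a human AQP2 plasmid (5 h, serum-free) and cultured 48 h. They were treated for 30 min, with 0.1% DMSO as vehicle and forskolin 100 μM as reference. Cells were fixed in paraformaldehyde, permeabilized with Triton X-100 and quenched with H2O2/methanol. They were stained with FITC-anti-AQP2 and imaged by confocal microscopy.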

[17] = Metabolic stability in human liver microsomes after 1 hrs in presence of NADPH by HPLC analysis; type: ADME, Microsome; settings: read-out: Stability
Method in brief: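 Compound (100 mM DMSO stock) was added in triplicate to 0.1 M phosphate buffer pH 7.4 with 3.3 mM MgCl2 and human liver microsomes, then preincubated 5 min at 37 °C. NADPH (1.3 mM stock) was added and incubation continued 0, 0.5, 1, 2 or 6 h. Acetonitrile quench, then HPLC at 254 nm.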

[18] = Toxicity in ICR mouse assessed mouse mortality at 2000 mg/kg, po administered as single dose via gavage treated on day 1 and measured daily up to 14 days; type: organism-based; settings: in vivo, 336 h; method in brief: as §2

T1 sequence (Q12809 whole entry): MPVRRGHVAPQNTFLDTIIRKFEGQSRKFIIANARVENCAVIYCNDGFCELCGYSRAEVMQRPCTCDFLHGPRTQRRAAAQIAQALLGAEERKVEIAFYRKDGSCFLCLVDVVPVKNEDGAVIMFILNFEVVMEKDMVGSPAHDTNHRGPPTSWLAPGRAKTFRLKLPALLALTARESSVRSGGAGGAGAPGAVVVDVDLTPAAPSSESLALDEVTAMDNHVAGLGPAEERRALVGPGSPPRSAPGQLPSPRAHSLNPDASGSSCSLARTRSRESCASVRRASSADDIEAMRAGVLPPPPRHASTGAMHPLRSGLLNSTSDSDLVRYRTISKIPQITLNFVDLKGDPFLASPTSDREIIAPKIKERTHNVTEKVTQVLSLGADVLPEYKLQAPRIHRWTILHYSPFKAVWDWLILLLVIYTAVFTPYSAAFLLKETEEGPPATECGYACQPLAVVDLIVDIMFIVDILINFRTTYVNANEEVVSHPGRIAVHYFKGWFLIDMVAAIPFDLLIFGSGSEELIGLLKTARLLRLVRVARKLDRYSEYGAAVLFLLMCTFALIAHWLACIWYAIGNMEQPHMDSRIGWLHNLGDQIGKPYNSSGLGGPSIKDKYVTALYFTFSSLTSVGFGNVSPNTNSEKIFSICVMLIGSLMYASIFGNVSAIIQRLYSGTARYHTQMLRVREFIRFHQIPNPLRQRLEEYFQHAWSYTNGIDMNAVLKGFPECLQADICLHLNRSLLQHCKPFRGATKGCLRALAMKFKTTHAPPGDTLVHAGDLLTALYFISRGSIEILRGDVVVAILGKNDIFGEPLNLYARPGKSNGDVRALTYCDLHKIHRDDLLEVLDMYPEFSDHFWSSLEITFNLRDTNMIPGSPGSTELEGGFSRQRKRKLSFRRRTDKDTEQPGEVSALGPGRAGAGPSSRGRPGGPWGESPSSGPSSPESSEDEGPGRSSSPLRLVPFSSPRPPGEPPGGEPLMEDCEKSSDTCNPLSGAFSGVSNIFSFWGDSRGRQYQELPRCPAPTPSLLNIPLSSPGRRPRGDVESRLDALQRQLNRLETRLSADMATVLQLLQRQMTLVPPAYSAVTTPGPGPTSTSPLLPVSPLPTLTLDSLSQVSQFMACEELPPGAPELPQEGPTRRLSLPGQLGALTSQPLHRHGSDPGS
Voltage-gated inwardly rectifying potassium channel KCNH2, sequence (Q12809 whole entry): as above

SMILES	Activity (L02) [%]	Activity (3T3-L1 [1])	EC50 (3T3-L1 [2]) [µM]	Activity (Mus musculus)	Activity [3] [g]	Activity (3T3-L1 [4])	IC50 (Platelet [5]) [µM]	IC50 (Platelet [6]) [µM]	IC50 [7] [µM]	inhibition at 1.25 µM (hERG (KCNH2) [8]) [%]	inhibition at 2.5 µM (hERG (KCNH2) [9]) [%]	inhibition at 5 µM (hERG (KCNH2) [10]) [%]	inhibition at 10 µM (hERG (KCNH2) [11]) [%]	inhibition at 20 µM (hERG (KCNH2) [12]) [%]	inhibition at 40 µM (hERG (KCNH2) [13]) [%]	LD50 at 336 h [14] [mg/kg]	Activity (Aquaporin-2 [15])	Activity (Aquaporin-2 [16])	remaining at 1 h [17] [%]	Activity [18]
CN(CCOc1ccc(CC2SC(=O)NC2=O)cc1)c1ccccn1 (configuration not stated) [ROSIGLITAZONE]	11.8	Active	1.72	Active	6.6	Active	6400	5700	29.5	9.38	17.3	23.3	30.1	42.5	57.9	2580	Active	Active	–	–
CCN(CC)/[N+]([O-])=N/OCOC(=O)/C=C/c1ccc(OC(=O)OCN2C(=O)SC(Cc3ccc(OCCN(C)c4ccccn4)cc3)C2=O)c(OC)c1 (configuration not stated)	47.8	Active	1.08	–	3.4	Active	700	2100	> 40	9.06	10.8	14.5	18	26.2	39.5	> 5000	Not Active	Not Active	89.9	Non-Toxic
